ASAP1 inh: inhibitors of human ASAP1 ArfGAP activity, primary screen, biochemical, fluorescence polarization | ASAP1-stimulated ARF1 GTP hydrolysis, GDP FP detection | 360,000 tested, 0.19% active | Arf-GAP with SH3 domain, ANK repeat and PH domain-containing protein 1 (Homo sapiens), … | inhibition, % at 16.5 µM; in the data active = inhibition above about 25%;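 also: 0% = vehicle with enzyme and substrate and 100% = no enzyme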
Target sequence (Q9ULH1 325-724 limits assumed): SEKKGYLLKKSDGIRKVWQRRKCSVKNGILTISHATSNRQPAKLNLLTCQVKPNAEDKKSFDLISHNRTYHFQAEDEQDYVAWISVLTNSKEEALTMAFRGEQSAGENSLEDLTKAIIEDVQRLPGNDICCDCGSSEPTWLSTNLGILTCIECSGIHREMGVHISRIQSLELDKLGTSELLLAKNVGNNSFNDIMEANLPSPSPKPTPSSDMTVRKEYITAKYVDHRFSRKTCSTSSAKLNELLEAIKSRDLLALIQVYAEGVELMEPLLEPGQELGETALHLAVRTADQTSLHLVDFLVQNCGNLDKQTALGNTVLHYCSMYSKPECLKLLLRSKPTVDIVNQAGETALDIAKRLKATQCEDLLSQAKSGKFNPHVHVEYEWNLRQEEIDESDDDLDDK
Rin1 Abl inh: inhibitors of Rin1-Abl protein binding, primary screen, biochemical, TR-FRET; inhibition, % at 7.35 µM; AID 588664, 2011; 360,000 tested, 0.4% active; in the data active = inhibition above about 5%, passing the limit was not always enough
GalR3 antag: GalR3 antagonists in HEK293 cells, primary screen, cell-based, fluorescence readout. HEK293 GalR3-CNG cAMP membrane potential fluorescence; galR3 body fused to GalR1 C-terminus. inhibition, % at 3 µM. 360,000 tested, 0.44% active;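 active = inhibition above the screen-wide average plus 3 SD, cut at about 13% in these data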;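 also: forskolin and galanin both at EC90 stimulate the cells; cAMP rise reported by CNG channel membrane potential dye signal; 0% = forskolin plus galanin with DMSO and 100% = forskolin alone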
ARFGAP1 inhibitor: inhibitors of rat ARFGAP1 GAP activity, primary screen, biochemical, fluorescence polarization, GDP tracer. Arfgap1-stimulated ARF1 GTP hydrolysis, GDP FP detection. 360,000 tested, 0.26% active. ADP-ribosylation factor GTPase-activating protein 1 (Rattus norvegicus), Q62848. inhibition, % at 16.5 µM;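 active = inhibition above a per-plate limit, mean inhibition of low control wells plus 3 SD, cut at about 25% in these data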;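 also: 0% = DMSO wells with enzyme and 100% = wells lacking Arfgap1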
Target sequence (Q62848 1-136 limits assumed): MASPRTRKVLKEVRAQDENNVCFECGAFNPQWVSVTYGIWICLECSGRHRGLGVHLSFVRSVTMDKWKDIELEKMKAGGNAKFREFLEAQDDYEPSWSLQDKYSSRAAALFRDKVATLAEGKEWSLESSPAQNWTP
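material = rat Arfgap1 catalytic domain, aa 1-136 | also added = human ARF1(Δ1-17)-GTP substrate | compound dosing = one concentration, 16.5 µM, DMSO 1.26% | times = GTP hydrolysis reaction 2 h at 25 °C | measured by = FP, GDP Alexa 633 tracer displaced from anti-GDP antibody, 620/688 nm | evaluation = percent inhibition of Arfgap1-stimulated GTP hydrolysis | replication = single well per compound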
GalR3 antag conf: GalR3 antagonist hit confirmation, cell-based, fluorescence, triplicate; shares compounds with GalR3 antag; HEK293 GalR3 CNG cAMP biosensor, membrane potential fluorescence; galR3 fused to GalR1 carboxy tail; challenged with forskolin and galanin at EC90; inhibition, % at 3 µM; 1,600 tested, 59% active;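 active = inhibition above the primary screen's cutoff, the mean inhibition of all screened compounds plus 3 SD, cut at about 13% in these data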;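 also: 0% = forskolin plus galanin and 100% = forskolin alone with DMSO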
HEK-CNG parental: nonspecific cAMP agonists in parental HEK-CNG cells, counter-screen for GalR3 antagonist project, cell-based, fluorescence, high throughput | shares compounds with GalR3 antag | activation, % at 3 µM | HEK293-CNG parental cells, cAMP membrane potential fluorescence; normalised: DMSO wells 0%, forskolin wells 100% | 1,600 tested, 10% active | AID 652268, 2013; in the data active = activation above about 1.3%
An asterisk follows results filed as active; . = no result given. Rows were chosen to be rich in hits. Some 1.2% of all compounds tested hit in one or more screens of this group.

SMILES	ASAP1 inh	Rin1 Abl inh	GalR3 antag	ARFGAP1 inhibitor	GalR3 antag conf	HEK-CNG parental
O=C(NCCN1CCOCC1)C1CCN(c2ncnc3c2sc2cccc(F)c23)CC1	8.1	-3.6	15.2*	-5.4	2.4	0.1
COc1ccc(C2=Nc3ccccc3N(C(=O)c3ccc(C(F)(F)F)cc3)C2C(=O)NCc2ccccc2)cc1 (stereo not given)	12.4	.	-7.9	2.9	.	.
COc1ccc(C(NC(C)=O)c2nccc3cc(OC)c(OC)cc23)cc1OC (stereo not given)	6.1	1.8	23.1*	6.6	2.8	0.0
COc1ccc(C(=O)/C=C2\Sc3ccccc3N2C)cc1	5.5	0.2	-4.3	-7.2	.	.
CCCN1C(=O)c2n[nH]c(C(C)C)c2C1c1cccc(C(F)(F)F)c1 (stereo not given)	0.4	.	-5.7	4.0	.	.
CC(C)[C@H](NS(=O)(=O)c1ccc(F)cc1F)C(=O)N1CCC[C@H]1C(=O)NCCc1ccccc1Cl	6.1	.	-4.9	-1.2	.	.
CCC(=O)c1ccc(OCc2ccc(C(=O)c3ccccc3)cc2)cc1	0.3	-5.7	37.4*	3.5	88.0*	-0.4
COc1ccc(C(=O)NC(=S)Nc2ccc(CN3CCCCC3)cc2)cc1Cl	2.4	0.4	15.3*	14.3	7.2	9.7*
COc1ccc(NC(=O)c2sc(=O)n(Cc3ccccc3C#N)c2C)cc1OC	-4.6	-2.1	-2.2	3.0	.	.
CN(c1ccc(C(=O)Nc2ccc(S(=O)(=O)N3CCCC3)cc2)cc1)S(C)(=O)=O	5.7	0.7	93.5*	13.7	95.4*	0.0
CCOc1cc(CNCC2CCCN2CC)cc(Cl)c1OC (stereo not given)	1.8	-3.3	15.2*	6.9	2.7	1.1
Cc1ccc(/C=C/C(=O)Nc2ccccc2C(N)=O)cc1	3.0	-4.0	.	4.9	3.6	-0.2
COc1ccc(N2CCN(c3nc(=S)n(-c4ccccc4)c(C)c3C(C)=O)CC2)cc1	13.9	-6.2	0.1	-6.2	.	.
COc1ccc(NS(=O)(=O)c2ccc(N3CCOCC3)c(N)c2)cc1	0.7	3.5	83.9*	4.1	82.8*	-0.4
COc1cccc2[nH]c3c(N4CCC(C)CC4)ncnc3c12	-5.5	-3.6	85.9*	3.2	96.3*	0.6
COc1ccc(CC(=O)OCc2cc3ccccc3[nH]c2=O)cc1	3.9	-1.6	.	-4.6	2.0	-0.1
COC(=O)C1=C(C)N(C)C(=NCc2ccc(OC)cc2)NC1c1cccc(F)c1 (stereo not given)	-2.9	.	-4.0	2.9	.	.
COc1cc(OC)cc(-c2c(C#Cc3ccsc3)c3cc(-c4ccc(C(N)=O)cc4)ccc3n2C)c1	13.6	1.7	.	13.6	4.3	0.1
Cc1cc(C)c(S(=O)(=O)c2ccccc2Cl)c(Cl)n1	-1.0	1.2	-8.2	-20.9	.	.
COc1ccc(OC)c2[nH]c(=O)c(CCNC(=O)COc3ccccc3)cc12	3.5	-1.4	22.0*	5.7	19.9*	0.3
CCc1cc2c(nc1CC)CCCN2S(=O)(=O)c1ccccc1	6.4	.	-7.1	8.2	.	.
CCC(=O)/C=C1/Sc2ccccc2N1CC	-4.2	1.3	-5.2	-6.3	.	.
O=C(Nc1nc(-c2ccc(Cl)cc2Cl)cs1)c1ccc(OCC2CCCO2)cc1 (stereo not given)	-5.6	-1.6	92.5*	8.7	109.3*	-0.6
COC(=O)CSc1nc(N)c(C#N)c(-c2ccc(O)cc2)c1C#N	16.4	-1.3	44.9*	11.8	73.7*	0.5
CC(=O)N1CCN=C1SCc1ccccc1Cl	-3.6	0.0	-1.9	-6.2	.	.
SMILES	ASAP1 inh	Rin1 Abl inh	GalR3 antag	ARFGAP1 inhibitor	GalR3 antag conf	HEK-CNG parental
O=C(Nc1ccc(OCc2ccccc2)cc1)Nc1ccccc1C(=O)NCCCN1CCOCC1	-6.0	-0.9	17.4*	3.3	8.0	-0.4
CC(C(=O)Nc1ccc2[nH]c(=O)[nH]c2c1)N1CCN(Cc2ccc3c(c2)OCO3)CC1 (stereo not given)	11.0	2.3	13.4*	15.8	13.4*	0.3
O=C(OCCN1C(=O)c2cccc3c(N4CCOCC4)ccc(c23)C1=O)c1ccccc1Cl	17.7	-4.4	15.0*	9.9	74.2*	2.9*
NS(=O)(=O)c1ccc(CNC(=O)c2csc3c2CCCC3)cc1	5.6	0.7	27.1*	10.2	12.7*	0.1
COc1cc(C#Cc2c(-c3ccccc3OC)oc3ccccc23)cc(OC)c1	14.1	-0.6	13.4*	16.7	6.0	0.3
COc1cccc(C(=O)N[C@H](C(=O)N2CCC[C@H]2C(=O)NCc2ccccc2)C2CCCCC2)c1	-1.2	.	-1.3	-6.6	.	.
COC(=O)N1C[C@H](OCc2ccccc2)[C@H]2C[C@@H]1c1ccccc1O2	-3.8	.	-2.3	10.9	.	.
CCCCC(=O)NC(c1ccccc1OC)c1ccc2cccnc2c1O (stereo not given)	-3.9	1.6	3.7	-8.0	.	.
COc1cccc(NC(=O)N(C)C[C@H]2OCc3ccccc3-c3c(n(C)c4ccccc34)C(=O)N([C@H](C)CO)C[C@H]2C)c1	14.4	.	-6.5	20.4	.	.
Cc1ccc(NS(=O)(=O)c2ccc(C(=O)NC3CCN(Cc4ccccc4)CC3)cc2)cc1	-0.3	1.2	90.5*	-0.3	103.2*	0.6
CC(C)C(=O)NC(c1cccc([N+](=O)[O-])c1)c1c(O)ccc2ccccc12 (stereo not given)	2.3	-1.5	16.4*	4.7	-4.7	0.6
COc1ccc(CN2CCN(C(=O)c3ccc(S(=O)(=O)N4CCCCCC4)cc3)CC2)cc1	-2.6	-0.3	26.5*	7.6	90.4*	-0.6
CC(C)[C@@H]1CC[C@@H](C)C[C@H]1OC[B-](F)(F)F	6.0	.	-5.1	1.6	.	.
COc1ccc(C=O)c2[nH]c3c(Cl)ncnc3c12	8.8	-0.4	14.4*	10.0	29.4*	0.5
Cc1ccc(C2C3=C(CC(C)(C)CC3=O)NC3=C2C(=O)c2ccccc23)cc1 (stereo not given)	13.8	-2.1	22.3*	-0.2	18.6*	-0.1
CCNC(=O)N1C[C@H]2CON(C)[C@H]2C[C@H]1c1ccc(N2CCCCC2)cc1	2.2	.	-5.7	0.5	.	.
